Screening data deposited in PubChem BioAssay by Broad Institute.
Hits are enriched below; roughly 5.9% of the tested compounds scored in any of these assays.
T cruzi growth-1: inhibitors of T. cruzi proliferation; T. cruzi beta-gal in NIH3T3, GalScreen luminescence, 90 h; hit rate 5.9% among 77,000; inhibition, % at 8.34 µM; AID 624255;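 active means mean inhibition above about 93%, with at least 55% of replicates each passing it, limit read from the data, passing the limit was not always enough; inconclusive means only one of those two conditions holds; inactive means neither condition holds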
Pf Dd2 inh: blocks growth of Plasmodium falciparum Dd2 parasites | hit rate 2.3% among 94,000 | AID 1159554 | activity change, % at 10 µM | P. falciparum Dd2 growth, SYBR Green, 72 h; stronger effect = lower value; in the data active means activity change below about -80%; inconclusive means no clear call, values can overlap the other calls
KDM4C inh: inhibitors of human demethylase GASC-1 KDM4C | Q9H3R0 | hit rate 0.15% among 96,000 | GST-KDM4C 2-372, H3K9me3 peptide, LANCE TR-FRET | AID 720574 | inhibition, % at 12.5 µM;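 active means mean replicate inhibition above about 25%, with at least 55% of replicates also reaching it, limit read from the data, passing the limit was not always enough; inconclusive means only one of those two conditions met; inactive means neither condition met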
Target sequence (Q9H3R0 2-372 limits assumed): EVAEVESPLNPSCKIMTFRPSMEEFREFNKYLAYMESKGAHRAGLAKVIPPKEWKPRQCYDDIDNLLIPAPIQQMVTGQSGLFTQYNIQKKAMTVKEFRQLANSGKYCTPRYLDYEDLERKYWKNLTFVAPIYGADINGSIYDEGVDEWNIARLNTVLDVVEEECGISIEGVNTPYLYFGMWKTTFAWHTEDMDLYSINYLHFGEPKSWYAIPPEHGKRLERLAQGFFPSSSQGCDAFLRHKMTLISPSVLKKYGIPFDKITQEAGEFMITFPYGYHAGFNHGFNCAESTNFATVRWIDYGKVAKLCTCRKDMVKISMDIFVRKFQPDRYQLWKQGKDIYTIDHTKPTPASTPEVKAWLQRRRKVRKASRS
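Material: GST-tagged GASC-1 (JMJD2C) catalytic fragment, aa 2-372. Input: enzyme final amount 10 nM. Medium: HEPES buffer, pH 7.5, plus ascorbate. Reagent: H3K9me3 peptide substrate, Fe(II), 2-oxoglutarate. Doses: single dose. Times: reaction 30 min RT, detection step 1 h RT. Measured by: LANCE TR-FRET. Evaluation: Fall in 671/618 emission ratio as inhibition.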
IDH1 R132H inh: blocks human IDH1 R132H reductase activity | inhibition, % at 10 µM | O75874 | diaphorase/resazurin fluorescence, 60 min | hit rate 0.18% among 70,000; in the data active means inhibition above about 34%; inconclusive means no clear call, values can overlap the other calls; inactive means below about 11%;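 further: 0% = DMSO and 100% = no enzyme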
Target sequence (O75874 whole entry R132H): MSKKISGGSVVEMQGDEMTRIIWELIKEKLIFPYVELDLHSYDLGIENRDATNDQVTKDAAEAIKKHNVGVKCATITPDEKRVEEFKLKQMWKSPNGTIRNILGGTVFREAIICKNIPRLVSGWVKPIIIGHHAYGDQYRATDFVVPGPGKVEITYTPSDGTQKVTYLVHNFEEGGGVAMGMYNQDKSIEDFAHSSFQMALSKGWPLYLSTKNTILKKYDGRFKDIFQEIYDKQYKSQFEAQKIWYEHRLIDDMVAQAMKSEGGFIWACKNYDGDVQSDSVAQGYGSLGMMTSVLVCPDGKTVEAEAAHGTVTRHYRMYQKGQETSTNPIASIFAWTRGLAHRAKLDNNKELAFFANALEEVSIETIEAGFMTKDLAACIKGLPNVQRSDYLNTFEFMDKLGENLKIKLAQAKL
T cruzi growth-2: Trypanosoma cruzi proliferation inhibition; shares compounds with T cruzi growth-1; T. cruzi beta-gal in NIH3T3, GalScreen luminescence, 90 h; inhibition, % at 8.35 µM; hit rate 72% among 5,600; AID 651739;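 active means mean replicate inhibition above about 95% and at least 55% of replicates individually reaching it, limit read from the data; inconclusive means only one of the two criteria is met; inactive means neither criterion is met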
T cruzi growth-3: blocks T. cruzi growth in NIH3T3 host cells; hit rate 21% among 5,600; inhibition, % at 2.09 µM; shares compounds with T cruzi growth-1; AID 651740; T. cruzi beta-gal in NIH3T3, GalScreen luminescence, 90 h;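 active means mean inhibition above about 95%, with at least 55% of replicates also reaching it, limit read from the data; inconclusive means meets just one of the two conditions; inactive means meets neither condition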;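 further: plate controls were neutral control median for no effect and positive control median for full effect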
3T3 cytotox: cytotoxicity in mouse NIH/3T3 fibroblasts. shares compounds with T cruzi growth-1. NIH/3T3 viability, CellTiter-Glo ATP luminescence, 90 h. cytotoxicity (signal decrease), % at 8.35 µM. hit rate 14% among 5,600. AID 651742;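 active means mean signal decrease across replicates above about 35% based on untreated-well scatter, with enough replicates individually passing, limit read from the data; inconclusive means no rule stated though some were filed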;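 further: 0% = median of neutral control wells and 100% = median of positive control wells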
NIH3T3 tox 2: NIH/3T3 (mouse) viability loss | shares compounds with T cruzi growth-1 | NIH/3T3 viability, CellTiter-Glo ATP luminescence, 90 h | inhibition, % at 24.9 µM | hit rate 56% among 5,600 | AID 651744;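 active means mean loss of cell viability signal at or above a set limit, and enough replicates individually reaching it; inconclusive means meets only the mean limit or only the replicate share; inactive means meets neither condition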;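 further: 0% = median of neutral control wells and 100% = median of positive control wells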
Active calls of the source: *; ? = inconclusive; / = not tested or not shown.

SMILES | T cruzi growth-1 | Pf Dd2 inh | KDM4C inh | IDH1 R132H inh | T cruzi growth-2 | T cruzi growth-3 | 3T3 cytotox | NIH3T3 tox 2
C[C@H]1CN([C@@H](C)CO)C(=O)c2cc(NC(=O)Nc3ccc4c(c3)OCO4)ccc2O[C@H]1CN(C)Cc1ccc(C(=O)Nc2ccccc2N)cc1 | 97.9* | -3.3 | 0.7 | / | 85.5 | 78.7 | 1.6 | 9.6
CC(C)CC#Cc1ccc2c(c1)O[C@@H](CN(C)C(=O)C1CCC1)[C@H](C)CN([C@H](C)CO)S2(=O)=O | ? | -48.9 | -0.5 | / | 102.3* | 79.8 | -19.6 | 101.1*
O=C(c1ccc(F)cc1)N1CC[C@@H]2[C@H](CO)Nc3ccc(-c4ccccc4F)cc3[C@@H]21 | ? | -3.4 | -2.1 | / | 97.5* | 94.5 | 6.0 | 84.9*
CC(C)CC#Cc1ccc2c(c1)O[C@@H](CN(C)CC1CCOCC1)[C@@H](C)CN([C@@H](C)CO)S2(=O)=O | ? | -49.0 | -0.4 | -6.6 | 110.3* | ? | 25.5 | 105.1*
CN(Cc1nc(-c2cccc([N+](=O)[O-])c2)no1)S(=O)(=O)c1ccccc1 | / | / | / | 0.1 | / | / | / | /
COc1ccc(S(=O)(=O)N(C)C[C@@H]2OCCCC[C@@H](C)Oc3ccc(NC(=O)Nc4ccccc4)cc3C(=O)N([C@@H](C)CO)C[C@H]2C)cc1 | ? | -73.6 | -0.8 | -0.9 | 111.2* | 67.2 | -3.2 | 4.7
C[C@@H]1CN([C@H](C)CO)S(=O)(=O)c2ccc(C#Cc3ccncc3)cc2O[C@H]1CN(C)C(=O)Nc1ccc2c(c1)OCO2 | 35.5 | -53.9 | 12.9 | / | / | / | / | /
Cc1noc(C)c1NC(=O)N(C)C[C@@H]1Oc2c(NS(=O)(=O)c3c(C)noc3C)cccc2C(=O)N([C@H](C)CO)C[C@@H]1C | 101.6* | 24.9 | 0.2 | -0.7 | 101.8* | 10.1 | 12.7 | -3.3
C[C@H]1CN([C@@H](C)CO)C(=O)Cc2cc(NC(=O)C3CCCCC3)ccc2O[C@H]1CN(C)Cc1ccncc1 | 21.0 | -7.7 | 0.8 | 2.4 | / | / | / | /
O=C(NC1CCCC1)N1CCCCN2[C@@H](CO)[C@@H](c3ccc(-c4ccncc4)cc3)[C@@H]2C1 | 105.2* | 7.7 | -0.1 | / | 96.6* | 42.0 | 10.7 | -9.0
N#C[C@H]1[C@@H](c2ccc(C#Cc3ccccc3F)cc2)[C@@H](CO)N1C(=O)C1CC1 | 103.0* | -64.6 | -0.5 | 0.1 | 104.5* | 104.3* | 4.5 | 30.0*
CCCC#Cc1ccc([C@@H]2[C@@H](C#N)N(C(=O)C3CCCCC3)[C@@H]2CO)cc1 | 103.4* | 8.6 | 0.0 | / | 99.6* | 91.2 | 2.4 | 14.1
O=C(Cn1ccc([N+](=O)[O-])n1)Nc1cccnc1 | / | / | / | -0.5 | / | / | / | /
CC(C)CC#Cc1cnc2c(c1)C(=O)N([C@@H](C)CO)C[C@H](C)[C@@H](CN(C)S(=O)(=O)c1ccccc1)O2 | ? | -44.7 | -2.7 | -3.6 | 101.9* | 72.1 | 12.8 | ?
CCn1c2ccccc2c2cc(NC(=O)CN3C(=O)c4ccccc4C3=O)ccc21 | / | / | / | -0.2 | / | / | / | /
C[C@@H]1CCCCO[C@@H](CN(C)S(=O)(=O)c2ccc(F)cc2)[C@H](C)CN([C@H](C)CO)C(=O)c2cc(NC(=O)Nc3ccc(F)cc3)ccc2O1 | 100.0* | -81.6* | -1.5 | / | 104.1* | 91.4 | 12.3 | -4.7
C[C@@H]1CCCCO[C@@H](CN(C)C(=O)C2CCCCC2)[C@@H](C)CN([C@H](C)CO)C(=O)c2cc(NS(=O)(=O)c3ccc(Cl)cc3)ccc2O1 | 59.4 | -5.2 | 0.0 | / | / | / | / | /
C[C@@H]1CCCCO[C@H](CN(C)S(=O)(=O)c2ccccc2)[C@H](C)CN([C@H](C)CO)C(=O)c2cc(NS(=O)(=O)c3ccccc3)ccc2O1 | 107.0* | -42.5 | 0.3 | / | 115.3* | 40.9 | -20.7 | -17.9
O=C1/C(=C/c2cn[nH]c2-c2ccc(F)cc2)CS/C1=C\c1cn[nH]c1-c1ccc(F)cc1 | / | / | / | -0.6 | / | / | / | /
CO[C@H](CN(C)C(=O)Nc1ccc(Cl)cc1)[C@H](C)CN(Cc1ccccc1Cl)[C@@H](C)CO | 114.0* | -50.6 | -0.9 | -0.5 | 103.4* | 99.3* | 41.7* | 48.8*
C[C@@H]1CCCCO[C@@H](CN(C)C(=O)Nc2ccc(F)cc2)[C@@H](C)CN([C@H](C)CO)C(=O)c2cc(NC(=O)Nc3ccc4c(c3)OCO4)ccc2O1 | -23.3 | 11.1 | -0.3 | 3.5 | / | / | / | /
COc1ccccc1NC(=O)N[C@@H]1CC[C@H](CCn2cc(C3(O)CCCC3)nn2)O[C@@H]1CO | 109.5* | -30.8 | 0.0 | -1.0 | 26.7 | -46.7 | -3.1 | 0.0
OC[C@@H]1[C@H](c2ccc(-c3ccc(F)cc3)cc2)[C@H]2CN(Cc3ccccn3)CCCCN12 | 99.3* | -21.1 | 0.2 | / | 107.3* | 91.7 | 30.9 | 107.6*
C[C@@H]1CN([C@@H](C)CO)S(=O)(=O)c2ccc(C#CCN(C)C)cc2O[C@@H]1CN(C)C(=O)C1CCC1 | 94.0 | 1.7 | 1.0 | / | / | / | / | /
C[C@H](CO)N1C[C@H](C)[C@H](CN(C)C(=O)NC2CCCCC2)Oc2cc(C#Cc3ccc(F)cc3)ccc2S1(=O)=O | 54.1 | -56.6 | -1.4 | -2.9 | / | / | / | /
SMILES | T cruzi growth-1 | Pf Dd2 inh | KDM4C inh | IDH1 R132H inh | T cruzi growth-2 | T cruzi growth-3 | 3T3 cytotox | NIH3T3 tox 2
COC(=O)CCCCCCC(=O)N/N=C/c1cccc(B(O)O)c1 | / | / | / | -0.2 | / | / | / | /
CCCC#Cc1ccc2c(c1)O[C@H](CN(C)Cc1ccc3c(c1)OCO3)[C@H](C)CN([C@@H](C)CO)S2(=O)=O | 128.1* | -79.1 | / | -0.2 | ? | 112.3* | 29.3 | 104.4*
CNC[C@@H]1OCCCC[C@@H](C)Oc2ccc(NC(=O)CCCN(C)C)cc2C(=O)N([C@H](C)CO)C[C@@H]1C | 3.9 | 19.7 | 0.6 | / | / | / | / | /
CC(C)c1cc(I)ccc1NC(=O)CSc1nc2ccccc2c(=O)[nH]1 | / | / | / | -0.1 | / | / | / | /
CO[C@H]1C[C@H](O[C@H]2[C@H](C)[C@@H](O[C@@H]3O[C@H](C)C[C@H](N(C)C)[C@@H]3OC(C)=O)[C@@H](C)C[C@]3(CO3)C(=O)[C@H](C)[C@@H](OC(C)=O)[C@@H](C)[C@@H](C)OC(=O)[C@@H]2C)O[C@@H](C)[C@@H]1OC(C)=O | / | / | / | 0.2 | / | / | / | /
CCc1csc(N2[C@@H](C#N)[C@@H](c3ccc(C4=CCCC4)cc3)[C@@H]2CO)n1 | 100.6* | -29.9 | -1.6 | / | 103.1* | 60.1 | 42.1* | 77.3*
CNC[C@H]1Oc2cc(C#Cc3cccc(F)c3)ccc2S(=O)(=O)N([C@H](C)CO)C[C@@H]1C | ? | -77.6 | -3.4 | 1.2 | 104.5* | 61.6 | 30.9 | 105.1*
